# Source: PubChem
# TAAR1 agonist: human TAAR1 agonism | Q96RJ0 | CHO RD-HGA16 TAAR1, Fluo-8 calcium fluorescence; vehicle wells 0%, saturating PEA agonist 100% | activation, % at 3 µM | 360,000 compounds, 0.99% hits | AID 624467;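 active = activation above the mean activation of all test compounds in the run plus 3 SD, cut at about 38% in these data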
# Target sequence (Q96RJ0 whole entry, looked up): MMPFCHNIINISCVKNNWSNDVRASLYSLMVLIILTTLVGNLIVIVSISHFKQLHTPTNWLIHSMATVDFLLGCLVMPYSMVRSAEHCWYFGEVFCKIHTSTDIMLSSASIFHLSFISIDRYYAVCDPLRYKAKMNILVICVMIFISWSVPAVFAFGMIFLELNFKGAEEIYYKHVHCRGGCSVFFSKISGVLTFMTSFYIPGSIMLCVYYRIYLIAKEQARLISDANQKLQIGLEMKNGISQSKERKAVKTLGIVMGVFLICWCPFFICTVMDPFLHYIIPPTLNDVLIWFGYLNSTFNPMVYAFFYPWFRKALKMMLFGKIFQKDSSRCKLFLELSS
#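 Assay system: CHO-derived RD-HGA16 cells with stable Gα16 and human TAAR1; timing: 17-24 h seeding, 75 min 37 °C dye, 30 min RT; read-out: % activation from peak over basal fluorescence ratio, DMSO-to-PEA scaled; measured by: kinetic Fluo-8 calcium fluorescence; benchmarks: low control DMSO, high control PEA (EC100); doses: 3 µM single concentration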
# TAAR1 antagonist: antagonists of human TAAR1; Q96RJ0; CHO RD-HGA16 TAAR1, Fluo-8 calcium fluorescence, antagonist; inhibition, % at 3 µM; 360,000 compounds, 1.5% hits;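 active = inhibition above a per-plate cutoff, the mean inhibition of test compounds on that plate plus 3 SD, cut at about 49% in these data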;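 also: 0% = DMSO plus EC80 beta-PEA response and 100% = DMSO alone without agonist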
#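 Material: CHO RD-HGA16 cells bearing hTAAR1; compound dosing: one-point dosing, 3 µM nominal final; schedule: dye loading 75 min at 37 °C, then 30 min room temperature; measured by: calcium fluorescence with Fluo-8; control set: vehicle and agonist controls; replication: n of 1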
# CRFR2-BP antag: CRF-BP/CRF-R2 complex antagonism; HEK293 CRF-R2/CRF-BP, CRF-induced calcium fluorescence; inhibition, % at 11.8 µM; 350,000 compounds, 0.59% hits; AID 588475;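 active = inhibition of the ligand-induced calcium signal above about 50% at the single tested concentration, limit read from the data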
# CRFR2-BP ag: CRF-BP/CRF-R2 complex agonism. HEK293 CRF-R2/CRF-BP, calcium dye fluorescence (FLIPR); percent of saturating CRF peptide response. activation, % at 13.2 µM. 350,000 compounds, 0.46% hits. AID 588473;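 active = activation of at least 50%, plus an integration ratio under a set limit after plate pattern correction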;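 also: plate controls were neutral control wells without compound for no effect and CRF at EC100 for full effect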
# TMEM16A act: activators or potentiators of mouse TMEM16A chloride channel | Q8BHY3 | HEK293 TMEM16A/YFP-H148Q/I152L, iodide quench fluorescence; hits give low values | B-score at 10 µM | 340,000 compounds, 0.3% hits | AID 623877;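 active = fluorescence-ratio B-score plate-corrected deviation score at least 3 library SD below zero, with starting fluorescence score within 5 deviations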;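 also: channel opened by trigger with iodide after compound preincubation; score built on the fluorescence ratio of max minus min over baseline; more negative score means more quench and so TMEM16A activation or potentiation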
# ANO1 block: inhibitors of mouse TMEM16A calcium-activated chloride channel. HEK293 TMEM16A/YFP iodide influx fluorescence, ionomycin. 310,000 compounds, 1.2% hits. Q8BHY3. normalized B-score (activity score, 25-100; higher = stronger inhibition) at 10 µM;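 active = ratio plate-corrected score three or more library SD toward inhibition, starting fluorescence score within five deviations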;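 also: score derived from kinetic fluorescence span divided by baseline fluorescence per well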
# TAAR1 ag confirm: confirmation of human TAAR1 agonists; 2,400 compounds, 82% hits; shares compounds with TAAR1 agonist; AID 651783; CHO RD-HGA16 TAAR1, Fluo-8 calcium fluorescence; scaled: DMSO 0%, maximal phenethylamine 100%; activation, % at 3 µM;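 active = activation above a cutoff set at the run's mean compound activation plus 3 SD, cut at about 39% in these data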
# Ga16 ag counter: nonselective agonism, TAAR1 counter-screen; shares compounds with TAAR1 agonist; CHO-Ga16 parental, Fluo-8 calcium fluorescence; normalized to maximal ATP response, DMSO zero; activation, % at 3 µM; 2,400 compounds, 50% hits;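 active = activation above the run cutoff, the mean activation over all tested wells plus 3 SD, cut at about 12% in these data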;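 also: 0% = DMSO wells and 100% = maximal ATP response on the peak over basal ratio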
# TAAR1 desens: counter-screen for human TAAR1 agonists: agonists that desensitize TAAR1; shares compounds with TAAR1 agonist; CHO RD-HGA16 hTAAR1, Fluo-8 calcium, beta-PEA response inhibition; inhibition, % at 3 µM; 2,400 compounds, 46% hits;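 active = inhibition above the run cutoff, the mean inhibition of all test compounds plus 3 SD, cut at about 49% in these data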;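 also: beta-PEA stimulus applied at its EC80; loss of beta-PEA calcium signal after compound pretreatment read as receptor desensitization; 0% = DMSO with beta-PEA at EC80 and 100% = DMSO alone without agonist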
# Ga16 antag count: nonselective Ga16 antagonist in TAAR1 agonist counter-screen. shares compounds with TAAR1 agonist. CHO-Ga16 ATP-induced calcium, Fluo-8 fluorescence. inhibition, % at 3 µM. 2,400 compounds, 39% hits. AID 651952;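 active = inhibition above the plate's mean compound inhibition plus 3 SD, computed per plate, cut at about 22% in these data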;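 also: 0% = EC80 ATP with DMSO and 100% = DMSO wells without ATP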
# The depositor's hits bear a star; i = inactive; / = no result given. A selection: hits, their analogues and other compounds. The true share with any hit is near 3.9%.
SMILES,TAAR1 agonist,TAAR1 antagonist,CRFR2-BP antag,CRFR2-BP ag,TMEM16A act,ANO1 block,TAAR1 ag confirm,Ga16 ag counter,TAAR1 desens,Ga16 antag count
CCCCc1c(-c2ccccc2OC)ncn1CCc1ccccc1Cl,64.2*,89.1*,/,/,/,/,74.4*,11.1,75.3*,35.7*
CSCc1ccc(C(=O)N2CCC(N3CCC(C(=O)NC(C)C)CC3)CC2)o1,0.3,0.5,5.9,4.0,i,i,/,/,/,/
COc1ccc(CN2C(=O)C(C)Nc3ncnc(N4CCN(c5ccccn5)CC4)c32)cc1 (stereo unspecified),16.8,17.2,-10.4,-0.9,i,/,/,/,/,/
COc1cccc(OCc2cc(C(=O)NC(C)c3cnn(C)c3C)no2)c1 (stereo unspecified),3.6,-0.4,-10.0,0.3,i,i,/,/,/,/
COc1ccc(CN2C(=O)C(C)Nc3ncnc(N4CCc5ccccc5C4)c32)cc1 (stereo unspecified),53.0*,15.9,/,/,/,/,43.8*,0.8,-3.0,15.9
CCCCN(C)C(=O)Cn1ncc2c3ccccc3n(CCC)c2c1=O,5.4,-18.0,-16.1,1.8,i,i,/,/,/,/
O=C(CSc1ccccc1)Nc1ccc(C(=O)Nc2ccc(O)cc2)cc1,75.2*,27.3,5.3,7.6,i,/,1.1,-0.3,2.8,13.6
O=C(CSc1nnc(CNc2ccccc2)o1)N1CCc2ccccc21,74.1*,75.0*,-3.5,-1.4,/,i,9.5,9.2,13.7,13.3
CCCCOc1ccc(N2C(=O)CC(N(CCc3ccccc3)C(=O)/C=C/C(=O)O)C2=O)cc1 (stereo unspecified),66.7*,1.3,3.7,6.7,i,i,78.1*,2.0,30.7,-0.2
c1ccc(CCNC2=NCCS2)cc1,49.5*,3.0,0.2,2.3,i,i,74.8*,0.9,27.6,8.4
Cc1cc(C)nc(/N=C(\N)Nc2ccc(CC(=O)OC(C)C)cc2)n1,108.6*,100.8*,-5.7,101.3*,i,i,119.7*,85.4*,106.4*,97.0*
O=S(=O)(/N=C(/Nc1cccc2ccccc12)c1ccccc1)c1ccc(F)cc1,-1.1,-10.3,-12.5,-1.3,i,i,/,/,/,/
Cc1ccc2c(c1)[nH]c1c(=O)n(Cc3ccco3)cnc12,72.9*,27.8,-10.8,83.5*,i,i,101.0*,74.0*,89.3*,65.5*
O=C(O)c1cc2cc(Oc3ccccc3)ccc2[nH]1,-0.1,5.7,21.5,0.0,i,i,/,/,/,/
CC(C)(C)CC(C)(C)NCC(O)COc1ccc2c(c1)CCC2 (stereo unspecified),56.4*,-1.0,-54.0,1.9,i,i,20.2,11.7*,0.4,11.0
O=C(NNC(=O)c1ccc(NC(=O)c2ccccc2)cc1)c1ccccc1,60.9*,16.4,-22.5,-2.4,i,i,22.0,0.3,14.0,3.5
O=C1/C(=C\c2ccc([N+](=O)[O-])cc2)CCc2ccccc21,0.4,-28.8,15.5,-1.9,i,i,/,/,/,/
CCOc1ccc(CC(=NCCc2ccccc2)C2=C(O)CC(C)(C)CC2=O)cc1OCC,80.6*,86.6*,-6.9,1.2,i,i,88.5*,2.8,79.3*,9.6
CCn1cc(S(=O)(=O)NCCc2ccccc2OC)cn1,45.6*,-5.0,9.1,2.9,i,i,59.5*,7.7,24.1,7.0
CCOC(=O)CC1C(=O)NCCN1C(=O)c1ccc(F)cc1F (stereo unspecified),14.3,-7.3,-3.8,1.3,i,i,/,/,/,/
COc1cc(C(C(=O)NCc2ccccc2)N(Cc2ccco2)C(=O)c2cnccn2)cc(OC)c1OC (stereo unspecified),0.4,7.8,-12.0,-0.8,i,i,/,/,/,/
Cc1ccc(S(=O)(=O)N[C@@H](C)CO)cc1,1.9,-11.2,/,/,/,/,/,/,/,/
CCc1ccc2[nH]c3nc(N/N=C/c4ccc(O)cc4O)nnc3c2c1,2.9,16.7,9.9,-0.3,i,i,/,/,/,/
C#CCOCCOCCOCCNc1nc(N2CCN(C(=O)CCCCCCCCCCNC(=O)[C@H]([C@@H](C)CC)n3cc(CCCCN=C(N)N)nn3)CC2)nc(N2CCN(C(=O)CCCCCCCCCCNC(=O)[C@H](CCCCN)n3cc(C)nn3)CC2)n1,/,/,-50.9,36.2,/,i,/,/,/,/
O=[N+]([O-])c1ccc(Oc2cccc3cccnc23)c([N+](=O)[O-])c1,-0.3,19.7,-100.5,18.2,i,i,/,/,/,/
SMILES,TAAR1 agonist,TAAR1 antagonist,CRFR2-BP antag,CRFR2-BP ag,TMEM16A act,ANO1 block,TAAR1 ag confirm,Ga16 ag counter,TAAR1 desens,Ga16 antag count
CCC(C(=O)OCC(=O)Nc1c(C)nn(-c2ccccc2)c1C)c1ccccc1 (stereo unspecified),8.9,34.8,-3.7,-0.8,i,i,/,/,/,/
O=C(NCc1ccccc1)N1CCN(c2ccc(Cl)c(Cl)c2)CC1,95.2*,101.4*,30.4,-2.1,i,i,17.5,10.3,42.8,35.6*
COc1cc(C(=O)NCCNC(=O)c2ccco2)cc(OC)c1OC,1.3,-35.7,16.2,2.6,/,/,/,/,/,/
COc1ccc(CN(C)C(=O)c2ccc(Oc3ccccc3)cc2)cc1F,1.4,32.3,8.4,1.4,i,i,/,/,/,/
CCOc1ccccc1N(CC(=O)N1CCCC1)S(C)(=O)=O,1.2,2.7,4.2,0.9,i,i,/,/,/,/
COc1ccc(CCNC(=O)c2ccc3c(c2)NC(=O)C(CSCc2cc(C)ccc2C)N3)cc1OC (stereo unspecified),/,/,/,/,/,i,/,/,/,/
COc1ccc(CC(=O)NC(C)c2ccc3ccccc3c2)cc1 (stereo unspecified),-0.3,-7.2,1.4,0.6,i,i,/,/,/,/
